Experimental data pooled from the literature.
Lines come from different studies, so protocols differ.
KIT L576P: Mast/stem cell growth factor receptor Kit (KIT, Homo sapiens, UniProt P10721, L576P)
KIT T670I/V559D: Mast/stem cell growth factor receptor Kit (KIT, Homo sapiens, UniProt P10721, T670I/V559D)
KIT autoinhibited: Mast/stem cell growth factor receptor Kit, autoinhibited (KIT, Homo sapiens, UniProt P10721)
KIT V559D: Mast/stem cell growth factor receptor Kit (KIT, Homo sapiens, UniProt P10721, V559D)
KIT A829P: Mast/stem cell growth factor receptor Kit (KIT, Homo sapiens, UniProt P10721, A829P)
KIT D816H: Mast/stem cell growth factor receptor Kit (KIT, Homo sapiens, UniProt P10721, D816H)

SMILES | target | observed | method | tested at | remaining binding [%]
CCN1CCN(Cc2ccc(C(=O)Nc3ccc(C)c(Oc4ccc5c(c4)CC(=O)N5)c3)cc2C(F)(F)F)CC1 | Mast/stem cell growth factor receptor Kit (KIT, Homo sapiens, UniProt P10721, D816V) | binding | competition with immobilised ligand | 1 µM | 81
CNC(=O)[C@@H]1CC[C@@H](n2c(-c3ccc4cnccc4c3)nc3ccc(C(=O)NCc4cccc(C(N)=O)c4)cc32)C1 | KIT L576P | binding | competition with immobilised ligand | 1 µM | 99
O=C(c1ccc(Nc2ncc(Cl)c(-c3ccc(Cl)s3)n2)cc1)N1CCC(N2CCCC2)CC1 | KIT T670I/V559D | binding | competition with immobilised ligand | 1 µM | 0.75
CNC(=O)c1ccc(Nc2ncc(C(F)(F)F)c(NCc3nccnc3N(C)S(C)(=O)=O)n2)cc1 | KIT L576P | cell-free assay | competition with immobilised ligand | 0.1 µM | 86
N[C@H]1CCN(c2nccc(-c3cnn4ncccc34)n2)C1 | KIT autoinhibited | binding | – | 1 µM | 0
O=C(c1ccc(Nc2nccc(-c3cc4ccccc4s3)n2)cc1)N1CCC(N2CCCC2)CC1 | KIT L576P | binding | competition with immobilised ligand | 1 µM | 8.6
CN1CCN(c2ccc(Nc3nccc(-c4ccccc4)n3)cc2C(F)(F)F)CC1 | KIT V559D | binding | – | 10 µM | 0.05
COc1ccnn2ncc(-c3ccnc(N(C)C)n3)c12 | KIT A829P | binding | – | 1 µM | 85
N#Cc1ccccc1CSc1nnc2c(n1)[nH]c1ccccc12 | Mast/stem cell growth factor receptor Kit (KIT, Homo sapiens, UniProt P10721) | binding | competition with immobilised ligand | 10 µM | 100
O=C(Nc1c[nH]nc1C(=O)NC1CCNCC1)c1cc(F)cc(F)c1 | KIT autoinhibited | binding | competition with immobilised ligand | 1 µM | 82
COc1cc(-c2cn(C3CCc4c(F)cccc4N(CC(F)(F)F)C3=O)nn2)ccc1-n1cnc(C)c1 (stereo not drawn) | KIT L576P | cell-free assay | competition with immobilised ligand | 1 µM | 100
O=C(NCCCN1CCOCC1)c1ccc(Nc2nccc(-c3cc4ccccc4s3)n2)cc1 | KIT T670I/V559D | binding | competition with immobilised ligand | 1 µM | 29
CN(C)c1nccc(-c2cnn3ncccc23)n1 | KIT A829P | binding | – | 1 µM | 81
C[C@@H]1CN(c2cc(-c3n[nH]c4ccc(OC5(C)CC5)cc34)ncn2)C[C@H](C)O1 | KIT autoinhibited | cell-free assay | competition with immobilised ligand | 0.1 µM | 70
CC1CCCN1c1nccc(-c2cnn3ncccc23)n1 (stereo not drawn) | KIT L576P | binding | – | 1 µM | 100
O=C(NCc1ncc(C(F)(F)F)cc1Cl)c1ccc2c(c1)C1(CCS(=O)(=O)CC1)[C@H](C1CC1)N2S(=O)(=O)c1ccc(F)cc1 | KIT A829P | cell-free assay | competition with immobilised ligand | 1 µM | 92
COc1cnc(Nc2cccc(S(N)(=O)=O)c2)nc1N1CCN(c2ccccc2)CC1 | Mast/stem cell growth factor receptor Kit (KIT, Homo sapiens, UniProt P10721, V559D/V654A) | binding | competition with immobilised ligand | 1 µM | 97
c1cncc(-c2cccc(Nc3nccc(NC4CCCCC4)n3)c2)c1 | KIT T670I/V559D | binding | competition with immobilised ligand | 10 µM | 29
C[C@H]1CCN(c2nccc(-c3cnn4ncccc34)n2)C1 | KIT D816H | binding | – | 1 µM | 84
CN(C(=O)c1ccccc1)c1cc(N(C)c2ccc3c(c2)CCc2ccc(C(=O)NCCN4CCOCC4)cc2C3=O)ccc1F | KIT T670I/V559D | cell-free assay | competition with immobilised ligand | 1 µM | 99
CN(C)c1ncc(F)c(-c2cnn3ncccc23)n1 | KIT T670I/V559D | binding | – | 1 µM | 100
O=c1nc(-c2ccccn2)sc2ccccc12 | KIT A829P | binding | competition with immobilised ligand | 1 µM | 100
CN(C)c1nccc(-c2cnc3ncccn23)n1 | KIT V559D | binding | – | 1 µM | 81
Cc1c(NC(=O)c2cc(C(N)=O)nc3cc(F)ccc23)c(C(F)(F)F)nn1Cc1ccc(C(C)(C)C)cc1 | KIT D816H | cell-free assay | competition with immobilised ligand | 1 µM | 100
